The results in this text go back to ChEMBL document CHEMBL2311436, “Synthesis of acylated glycoconjugates as templates to investigate in vitro biopharmaceutical properties” (Bioorg Med Chem Lett, 2013).

Structures are written as SMILES.

In general, half-life refers to how long it takes for the measured level to halve. Read a low half-life as fast loss.

In one data set the test system is Plasma. In words: (§1) Degradation half life in human plasma. Format: ADME, cell-free. The method, boiled down: (§2)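 Compounds were incubated in human plasma at 37 °C, and ester hydrolysis was followed by mass spectrometry. Tri-, di- and mono-acylated intermediates and the fully deacylated product were tracked by their characteristic molecular weights.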
Another data set has as its target Albumin (Homo sapiens, UniProt P02768). The experiment in a line: Binding affinity to human serum albumin by chromatographic HSA binding assay. Format: ADME. As to conditions: isolated protein. A digest of the protocol:
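Protein binding was estimated from retention time on an immobilized human serum albumin (HSA) HPLC column, correlated against standard compounds with known protein binding values. This was used in place of equilibrium dialysis or ultrafiltration because the esters may deacylate under those conditions.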

Data set [1] concerns Liver microsomes. The experiment in a line: In vitro intrinsic clearance in human liver microsomes assessed per milligram. Type of data set: ADME, Microsome. The method, boiled down: (§3)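 Compounds were incubated with human liver microsomes, and mass spectrometry monitored parent loss and the appearance of mono-, di- and tri-acylated and fully deacylated hydrolysis products.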
On the technique in general: Liver microsomes are vesicles of endoplasmic reticulum, rich in cytochrome P450 enzymes.

Data set [2] has as its system Liver microsomes. The experiment in a line: In vitro intrinsic clearance in human liver microsomes assessed per milligram of protein in presence of NADPH. Type of data set: ADME, Microsome. The method, boiled down: as §3
Data set [3] can be described thus: as §1. Format: ADME, cell-free. The method, boiled down:
as §2

Chain of Albumin (P02768 whole entry): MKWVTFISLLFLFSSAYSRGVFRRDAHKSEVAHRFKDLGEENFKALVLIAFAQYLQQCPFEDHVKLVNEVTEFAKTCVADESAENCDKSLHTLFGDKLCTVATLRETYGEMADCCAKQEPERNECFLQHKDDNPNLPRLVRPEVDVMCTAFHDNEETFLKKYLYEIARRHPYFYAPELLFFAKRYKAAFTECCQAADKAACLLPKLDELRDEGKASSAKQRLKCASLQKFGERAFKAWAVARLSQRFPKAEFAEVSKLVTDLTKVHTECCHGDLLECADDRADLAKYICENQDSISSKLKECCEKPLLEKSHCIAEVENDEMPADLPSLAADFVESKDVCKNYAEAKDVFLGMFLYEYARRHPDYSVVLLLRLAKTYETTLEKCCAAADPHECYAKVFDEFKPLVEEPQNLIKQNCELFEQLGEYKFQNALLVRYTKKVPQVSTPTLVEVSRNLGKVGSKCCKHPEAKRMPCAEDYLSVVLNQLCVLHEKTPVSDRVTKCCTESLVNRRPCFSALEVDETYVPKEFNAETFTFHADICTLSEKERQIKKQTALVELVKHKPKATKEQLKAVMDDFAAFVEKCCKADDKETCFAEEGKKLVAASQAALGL

As to `CC(C)CC(=O)OC[C@H]1O[C@@H](n2cc(-c3ccccc3)nn2)[C@H](OC(=O)CC(C)C)[C@@H](OC(=O)CC(C)C)[C@@H]1OC(=O)CC(C)C`, the t1/2 entry with Plasma was “Stable”. Besides, the Activity on Albumin is on record as less than 99%. The CLH in the data set on Liver microsomes [1] and in the data set on Liver microsomes [2] was less than 7 µL/min each time.

As to `CCCCC(=O)OC[C@H]1O[C@@H](n2cc(-c3ccccc3)nn2)[C@H](OC(=O)CCCC)[C@@H](OC(=O)CCCC)[C@@H]1OC(=O)CCCC`, the t1/2 result in the data set on Plasma is “Stable”. Also, the Activity on Albumin is given as less than 99%. The CLH with Liver microsomes [1] and in the data set on Liver microsomes [2] was less than 7 µL/min each time.

Take `CCCC(=O)OC[C@H]1O[C@@H](n2cc(-c3ccccc3)nn2)[C@H](OC(=O)CCC)[C@@H](OC(=O)CCC)[C@@H]1OC(=O)CCC`: the half-life in data set [3] worked out at 555 min. Also, the Activity on Albumin was 96%. Also, the CLH was determined as 83 µL/min in the data set on Liver microsomes [1] and 69 µL/min in the data set on Liver microsomes [2].

Regarding `CC(=O)OC[C@H]1O[C@@H](n2cc(-c3ccccc3)nn2)[C@H](OC(C)=O)[C@@H](OC(C)=O)[C@@H]1OC(C)=O`, the half-life in data set [3] worked out at 55 min. Moreover, the Activity on Albumin was found to be 59%. Further, the CLH with Liver microsomes [1] is 423 µL/min; in the data set on Liver microsomes [2], 397 µL/min.

Compound `CCC(=O)OC[C@H]1O[C@@H](n2cc(-c3ccccc3)nn2)[C@H](OC(=O)CC)[C@@H](OC(=O)CC)[C@@H]1OC(=O)CC` returned a half-life in data set [3] of 26 min. Further, the Activity at Albumin amounted to 88%. Further, the CLH result in the data set with Liver microsomes [1] and in the data set with Liver microsomes [2] was “ND(Unstable)” throughout.

For the compound `OC[C@H]1O[C@@H](n2cc(-c3ccccc3)nn2)[C@H](O)[C@@H](O)[C@@H]1O`, the t1/2 entry in the data set with Plasma was “Stable”. Further, the Activity on Albumin is 19%. Moreover, the CLH with Liver microsomes [1] and in the data set with Liver microsomes [2] was less than 7 µL/min throughout.
